Bioassay records (PubChem)
PP5 primary: inhibitors of human protein phosphatase 5 (PP5). inhibition, % at 6.7 µM. P53041. purified PP5c, OMFP substrate fluorescence. 320,000 compounds, 0.18% hits. AID 1987;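 active = inhibition above the campaign's mean inhibition across all tested compounds plus 3 SD, cut at about 9.5% in these data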;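 also: 0% = DMSO only and 100% = 100 µM cantharidin control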
ZTA DNA inh: ZTA (EBV) inhibition in EBNA-1 counter-screen. AID 2234. 320,000 compounds, 0.15% hits. ZTA-DNA binding, fluorescence polarization. inhibition, % at 11 µM. P03206; in the data active = inhibition above about 33%
Target sequence (P03206 whole entry, looked up): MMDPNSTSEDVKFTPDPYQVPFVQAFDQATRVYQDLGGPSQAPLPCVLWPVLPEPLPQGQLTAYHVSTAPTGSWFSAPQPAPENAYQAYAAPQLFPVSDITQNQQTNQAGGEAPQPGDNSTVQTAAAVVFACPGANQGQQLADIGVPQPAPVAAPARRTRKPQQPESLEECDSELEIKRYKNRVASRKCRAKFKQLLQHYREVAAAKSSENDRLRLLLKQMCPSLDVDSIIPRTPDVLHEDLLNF
core dimer inh: HCV core protein dimerization inhibition. TR-FRET GST/Flag-core106 dimerization, 1536-well. inhibition, % at 5 µM. 300,000 compounds, 0.33% hits;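 active = inhibition above the mean of all tested compounds plus 3 SD, set per screening campaign, cut at about 45% in these data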
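System: GST-tagged and Flag-tagged HCV core protein residues 1-106 / Input: core106 proteins, GST 13.5 nM and Flag 17 nM / Buffer or medium: KF-containing HEPES buffer, pH 7.45, DTT, CHAPS, BSA / Probe or stimulus: Eu-anti-GST and XL665-anti-Flag labelled anti-tag antibodies / Schedule: 4 h, 22.5 °C incubation / Technique: TR-FRET 671 and 617 nm emission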
PP1 inh: blocks human PP1-alpha phosphatase, a PP5 counter-screen. P62136. purified PP1alpha, OMFP fluorescence. inhibition, % at 6.7 µM. 320,000 compounds, 0.9% hits. AID 2235;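 active = inhibition above the mean inhibition of all tested compounds plus 3 SD, computed separately for each screening campaign, cut at about 15% in these data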
Target sequence (P62136 whole entry, looked up): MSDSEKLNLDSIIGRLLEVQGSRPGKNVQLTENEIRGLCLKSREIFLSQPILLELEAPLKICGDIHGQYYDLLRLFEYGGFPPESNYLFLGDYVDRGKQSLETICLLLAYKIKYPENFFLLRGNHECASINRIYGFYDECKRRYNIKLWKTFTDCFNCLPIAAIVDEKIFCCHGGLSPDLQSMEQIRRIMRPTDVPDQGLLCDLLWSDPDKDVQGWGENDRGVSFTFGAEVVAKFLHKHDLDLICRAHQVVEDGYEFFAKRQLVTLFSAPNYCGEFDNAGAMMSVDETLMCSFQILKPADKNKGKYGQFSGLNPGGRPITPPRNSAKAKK
EBNA-1 inhibitor: blocks EBNA-1 binding to DNA | EBNA-1 DNA binding, fluorescence polarization | inhibition, % at 14.8 µM | 300,000 compounds, 0.34% hits; in the data active = inhibition above about 28%
PP1 inh confirm: human PP1 phosphatase inhibition, confirmation. shares compounds with PP1 inh. purified PP1alpha, OMFP substrate fluorescence. inhibition, % at 6.7 µM. 1,900 compounds, 52% hits;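 active = mean PP1 inhibition above a set limit taken from the earlier primary screen, cut at about 15% in these data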
PP5 inh counter: inhibits human PP5 phosphatase in PP1 counter-screen. shares compounds with PP1 inh. purified PP5c, OMFP fluorescence. inhibition, % at 6.7 µM. 1,900 compounds, 4% hits. AID 2360;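 active = mean PP5 inhibition over triplicate wells above about 9.5% taken from the earlier PP1 screen, limit read from the data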
An asterisk follows results filed as active; · = not tested or not shown. Most compounds without a hit are left out; they make up all but 1.7% or so of the library.

SMILES | PP5 primary | ZTA DNA inh | core dimer inh | PP1 inh | EBNA-1 inhibitor | PP1 inh confirm | PP5 inh counter
COc1cc(/C=C2\SC(=O)N(CC(=O)Nc3ccc(C)cc3)C2=O)cc(Cl)c1OCC(=O)O | -0.2 | -4.6 | 13.4 | 42.8* | 5.5 | 45.9* | -4.5
COc1cc(C2=NC(CO)(CO)CO2)cc(OC)c1OC | 1.2 | 7.8 | 0.7 | -3.4 | 3.1 | · | ·
Cc1cc2cc(CNC(=O)c3cc4ccccc4o3)ccc2n1C | 4.6 | 0.1 | 28.8 | 22.4* | -7.7 | 9.3 | -2.2
O=C(O)CCCN1C(=O)/C(=C\c2ccccc2OCc2ccccc2)SC1=S | 4.0 | 2.2 | 21.7 | 18.5* | -3.9 | 12.8 | -2.3
Cc1cc(C)cc(OCC(=O)Nc2ccc(N3CCCC3)cc2)c1 | 0.2 | 12.4 | 7.2 | 19.4* | -12.2 | -8.8 | -1.7
COc1ccc(NC(=O)c2c(C)cc(=O)oc2C)c(OC)c1 | -1.3 | 6.3 | -3.2 | 35.5* | 8.6 | -6.9 | -5.3
COc1ccc(N(C(=O)CCl)C(C)(C(=O)Nc2c(C)cccc2C)c2ccccn2)cc1 (stereo not given) | -1.2 | 18.3 | 4.0 | -5.0 | -2.7 | · | ·
O=C(CCCSc1ccccc1)Nc1nc(-c2ccccn2)cs1 | 5.0 | 1.1 | 20.1 | 41.1* | 6.3 | 39.4* | -1.6
COc1cc([N+](=O)[O-])cc(/C=N/NC(=O)C(C)Nc2cccc(C)c2)c1O (stereo not given) | 6.3 | -19.7 | -2.3 | 21.9* | 8.5 | 9.4 | -5.9
Cc1cccc2cc(C#N)c(NCc3ccccc3)nc12 | 1.2 | 2.5 | 7.0 | -2.5 | 2.3 | · | ·
CCN(CC)C(=O)/C(=C/c1cn(S(=O)(=O)N(C)C)c2ccccc12)NC(=O)c1ccc(OC)cc1 | -0.2 | 10.6 | 6.0 | 27.1* | 9.3 | 22.5* | -2.0
CCOc1ccccc1C(=O)NCC(=O)NCC(c1ccc(OC)cc1)N1CCOCC1 (stereo not given) | -0.7 | 0.9 | -0.2 | 22.8* | -2.7 | -2.3 | -2.9
S=c1[nH]cc(-c2ccccc2)[nH]1 | 0.4 | 1.8 | -3.3 | -3.4 | 6.3 | · | ·
COc1ccccc1NC(=O)CSc1sc2c(O)cc(=O)[nH]c2c1C#N | -0.5 | -10.3 | -5.6 | 19.7* | -5.1 | -0.1 | -1.9
CCOC(=O)c1cn(Cc2ccc(C)cc2)c2cc(F)ccc2c1=O | -0.8 | 9.6 | 5.1 | -1.2 | 8.2 | · | ·
Cc1cc(-c2ccc3c(c2)COc2c4ccccc4nn2-3)on1 | -0.1 | 10.7 | 5.4 | 25.3* | 15.1 | 26.2* | -5.3
CCOc1ccc(NC(=O)CN(C)C(=O)c2ccccc2OCCOc2ccccc2)cc1OCC | 3.8 | 7.8 | · | 4.1 | · | · | ·
CC(=O)Nc1ccc(NC(=O)CCc2nc3sc4c(c3c(=O)[nH]2)CCCC4)cc1 | 0.6 | 10.9 | 22.0 | -4.2 | 6.2 | · | ·
C#CCn1c(=NC(=O)c2cc(-c3cccs3)nc3ccccc23)sc2cc(S(N)(=O)=O)ccc21 | 3.5 | -4.8 | -7.3 | 20.3* | 13.9 | 4.0 | -0.5
O=C(Nc1ccc(Br)cc1)c1ccc(N2C(=O)C3CC=C(Cl)CC3C2=O)cc1 (stereo not given) | 2.7 | 3.9 | 25.8 | 26.5* | -0.9 | 25.6* | -3.2
Cc1cccc(C)c1NC(=O)CN(C)C(C)C(=O)NCC(=O)Nc1ccc(F)c(F)c1F (stereo not given) | -0.8 | -0.5 | · | -2.0 | · | · | ·
O=C(c1cc(-c2cccc(Br)c2)nc2ccccc12)N1CCCC1 | 2.1 | -1.8 | 13.3 | 2.2 | 3.5 | · | ·
CCN1CCc2nc3sc(C(=O)N4CCc5ccccc5C4)c(N)c3cc2C1 | 3.6 | -8.3 | -8.7 | 12.4 | -13.7 | · | ·
Cc1c(C)c2ccc(OCC(=O)Nc3cccnc3)cc2oc1=O | -0.2 | -6.4 | -1.6 | 0.7 | -7.5 | · | ·
S=C1NC2CCCCC2N1 (stereo not given) | 0.1 | -9.9 | -0.3 | -4.9 | 5.1 | · | ·
SMILES | PP5 primary | ZTA DNA inh | core dimer inh | PP1 inh | EBNA-1 inhibitor | PP1 inh confirm | PP5 inh counter
CCN(CC)CCCN=Cc1c(-c2ccccc2)[nH]n(-c2nc3ccccc3s2)c1=O | 3.1 | -2.1 | 7.8 | 30.1* | -15.8 | 5.0 | -0.6
Cc1ccc(OC(=O)CCN2C(=O)c3ccccc3C2=O)cc1C | 0.3 | 5.2 | 7.6 | -4.3 | 0.8 | · | ·
O=c1[nH]nc(SCc2ccccc2)c(=O)[nH]1 | -0.1 | 7.6 | -0.4 | -2.7 | -2.5 | · | ·
Cc1cccc(C(=O)NC(C(=O)Nc2nc(-c3ccccn3)cs2)C(C)C)c1 (stereo not given) | 1.8 | -18.2 | 4.8 | 20.6* | -15.3 | 24.9* | -1.5
CCCCN(CC)S(=O)(=O)c1ccc(C(=O)Nc2nnc(-c3cccs3)o2)cc1 | 8.8 | 18.5 | 21.5 | 26.3* | -1.4 | 18.0* | 0.1
CCc1ccccc1N(C)S(=O)(=O)c1ccc2[nH]cc(C(=O)O)c(=O)c2c1 | 1.9 | 12.8 | 0.0 | 24.2* | -8.7 | 18.5* | -5.8
OCC1(CC2CCCCO2)CCN(Cc2cccc(O)c2)CC1 (stereo not given) | 0.6 | 1.6 | 0.3 | 1.2 | -0.9 | · | ·
Nc1nc(-c2ccccn2)nc(N)c1Cc1c(F)cccc1Cl | 1.2 | -0.2 | -0.9 | 27.2* | 1.2 | 46.8* | -2.2
CCOc1ccccc1/C=N/NC(=O)c1cc(C(C)C)[nH]n1 | -0.7 | 10.9 | 9.4 | -3.4 | 2.2 | · | ·
CCOC(=O)c1sc(N(Cc2ccccc2)C(=O)CCl)nc1C | -1.4 | 0.6 | 4.6 | -2.7 | 0.1 | · | ·
CC(C)CNC(=O)C1CCN(c2ccc(S(=O)(=O)N3CCOCC3)cc2Cl)CC1 | 0.5 | 10.0 | 0.3 | 27.5* | 7.9 | -2.4 | -0.4
O=c1cc(O)nc(SCc2ccccc2)n1-c1ccc(Cl)cc1 | 1.5 | 4.9 | -1.3 | 20.6* | 2.4 | 4.4 | -1.9
CCN(C(=O)Cn1ccc(C(F)(F)F)n1)c1c(N)n(Cc2ccccc2)c(=O)[nH]c1=O | 3.8 | 12.4 | · | -4.3 | · | · | ·
CC(CCc1ccco1)NC(=O)CCc1nnc2ccc(NCc3ccc(Cl)cc3)nn12 (stereo not given) | 3.0 | 3.8 | 5.3 | 22.4* | -8.4 | 16.6* | -4.1
FC(F)(F)c1ccc(C2[C@H]3CN(Cc4cccnc4)[C@H](c4ccccc4)C34CC2(c2cccnc2)C4)cc1 (stereo not given in full) | 5.4 | 6.5 | 13.4 | 18.9* | 1.5 | 7.1 | -0.6
O=c1cc(CN2CCOCC2)c2cc(Cl)ccc2o1 | 2.3 | 3.3 | -2.3 | -3.1 | -5.5 | · | ·
COC(=O)c1ccc(NC(=O)c2ccc3c(c2)NC(=O)C2CCCN32)cc1 (stereo not given) | 7.1 | -1.9 | · | 34.4* | · | 27.3* | 6.6
COC(=O)C1=COC(C)C2CN3CCc4c([nH]c5ccccc45)C3CC12 (stereo not given) | 5.4 | 9.6 | -8.8 | 19.8* | -11.3 | -3.4 | 18.4*
